Assay results taken from ChEMBL document CHEMBL1124988, “Synthesis and antimicrobial and cytotoxic activities of pyrrole-containing analogues of trichostatin A” (J Med Chem, 1990).
Values after ≈ are worked out from the molar mass of the structure shown.

Experiments:
Human alphaherpesvirus 1 = test: Effective dose required for antiviral activity against HSV-1 virus; type: functional; settings: read-out: ED50 (the source's name)
In short: (§1)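 Plaque-reduction assay in Vero cells. Dose-response lines were drawn by linear regression, and ED50 is the concentration giving 50% fewer plaques than untreated, virus-infected controls.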

[1] = tested on: Vesicular stomatitis virus; test: Effective dose required for antiviral activity against VSV virus; type: functional; settings: read-out: ED50 (the source's name)
[2] = Toxic dose that reduced by 50% the number of cells with respect to untreated controls.; type: toxicity, cell-based; settings: chlorocebus sabaeus, Vero cells; read-out: TD50 (the source's name)
In short: (§2)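 Exponentially growing Vero cells were exposed to a range of compound concentrations for three cell cycles (3 days) at 37 °C in 5% CO2. Viable cells were counted by hemocytometer in duplicate samples. MNTD is the highest concentration still allowing exponential growth. TD50 is the concentration halving cell number versus untreated controls.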

[3] = tested on: African swine fever virus; test: Effective dose required for antiviral activity against ASFV virus; type: functional; settings: read-out: ED50 (the source's name)
Vero = test: Maximum nontoxic dose that allow exponential cell growth for three cell cycles; type: functional, Chlorocebus sabaeus; in short: as §2
unidentified adenovirus = test: Effective dose required for antiviral activity against adeno virus; type: functional; settings: read-out: ED50 (the source's name); in short: as §1
Vaccinia virus = test: Effective dose required for antiviral activity against Vaccinia virus; type: functional; settings: Orthopoxvirus vaccinia; read-out: ED50 (the source's name)

Compound | EC50 (Human alphaherpesvirus 1) [µg/mL] | EC50 [1] [µg/mL] | CC50 [2] [µg/mL] | EC50 [3] [µg/mL] | MNTD (Vero) [µg/mL] | EC50 (unidentified adenovirus) [µg/mL] | EC50 (Vaccinia virus) [µg/mL]
CCOC(=O)/C=C/c1cc(C(=O)c2ccccc2)cn1C | 30 (≈ 106 µM) | 30 (≈ 106 µM) | 4 (≈ 14.1 µM) | 30 (≈ 106 µM) | 2 | 30 (≈ 106 µM) | 30 (≈ 106 µM)
Cn1cc(C(=O)c2ccc(N)cc2)cc1/C=C/C(=O)O | > 1000 | > 1000 | > 1000 | 250 (≈ 925 µM) | >1000 | 1000 (≈ 3700 µM) | 1000 (≈ 3700 µM)
CCOC(=O)/C=C/c1cc(C(=O)c2ccc(N(C)C)cc2)cn1C | 15 (≈ 46 µM) | 8 (≈ 24.5 µM) | 4 (≈ 12.3 µM) | 8 (≈ 24.5 µM) | 2 | 15 (≈ 46 µM) | 15 (≈ 46 µM)
Nc1nc2c(ncn2COCCO)c(=O)[nH]1 [ACYCLOVIR] | 0.02 (≈ 0.0888 µM) | > 40 | 240 (≈ 1070 µM) | 40 (≈ 178 µM) | 40 |  | > 110
CCOC(=O)/C=C/c1cc(C(=O)c2ccc(-n3ccnc3)cc2)cn1C | 500 (≈ 1430 µM) | 500 (≈ 1430 µM) | 30 (≈ 85.9 µM) | 30 (≈ 85.9 µM) | 15 | 15 (≈ 42.9 µM) | > 500
Cn1cc(C(=O)c2ccc(Cl)cc2)cc1/C=C/C(=O)NO | 30 (≈ 98.4 µM) | > 30 | 30 (≈ 98.4 µM) | 20 (≈ 65.6 µM) | 15 | 15 (≈ 49.2 µM) | 30 (≈ 98.4 µM)
CCOC(=O)/C=C/c1cc(C(=O)c2ccc(Cl)cc2)cn1C | 350 (≈ 1100 µM) | > 1000 | 500 (≈ 1570 µM) | > 500 | 250 | 30 (≈ 94.4 µM) | 500 (≈ 1570 µM)
Cn1cc(C(=O)c2ccc([N+](=O)[O-])cc2)cc1/C=C/C(=O)O | 50 (≈ 167 µM) | > 100 | 60 (≈ 200 µM) | 50 (≈ 167 µM) | 15 | 50 (≈ 167 µM) | 15 (≈ 50 µM)
Cn1cc(C(=O)c2ccc(F)cc2)cc1/C=C/C(=O)O | 60 (≈ 220 µM) | > 50 | 60 (≈ 220 µM) | 30 (≈ 110 µM) | 15 | 50 (≈ 183 µM) | 100 (≈ 366 µM)
CCOC(=O)/C=C/c1cc(C(=O)c2ccc(F)cc2)cn1C | 10 (≈ 33.2 µM) | 50 (≈ 166 µM) | 15 (≈ 49.8 µM) | 10 (≈ 33.2 µM) | 4 | 50 (≈ 166 µM) | 10 (≈ 33.2 µM)
CCOC(=O)/C=C/c1cc(C(=O)c2ccc(OC)cc2)cn1C | 15 (≈ 47.9 µM) | 15 (≈ 47.9 µM) | 15 (≈ 47.9 µM) | 8 (≈ 25.5 µM) | 8 | 4 (≈ 12.8 µM) | 20 (≈ 63.8 µM)
Nc1ncnc2c1ncn2[C@@H]1O[C@H](CO)[C@@H](O)[C@@H]1O [VIDARABINE] | 10 (≈ 37.4 µM) | > 10 | 10 (≈ 37.4 µM) | 40 (≈ 150 µM) | 6 |  | 16 (≈ 59.9 µM)
Cc1ccc(C(=O)c2ccn(/C=C/C(=O)O)c2)cc1 | 100 (≈ 392 µM) | > 125 | 125 (≈ 490 µM) | 8 (≈ 31.3 µM) | 30 | 60 (≈ 235 µM) | 100 (≈ 392 µM)
Cn1cc(C(=O)c2ccc([N+](=O)[O-])cc2)cc1/C=C/C(=O)NO | 15 (≈ 47.6 µM) | > 50 | 30 (≈ 95.2 µM) | 25 (≈ 79.3 µM) | 15 | 25 (≈ 79.3 µM) | 15 (≈ 47.6 µM)
CCOC(=O)/C=C/c1cc(C(=O)c2ccc([N+](=O)[O-])cc2)cn1C | 125 (≈ 381 µM) |  | 8 (≈ 24.4 µM) | 60 (≈ 183 µM) | 2 |  | 60 (≈ 183 µM)
Cn1cc(C(=O)c2ccc(Cl)cc2)cc1/C=C/C(=O)O | 500 (≈ 1730 µM) | 250 (≈ 863 µM) | 125 (≈ 431 µM) | > 250 | 30 | > 500 | 100 (≈ 345 µM)
Cn1cc(C(=O)c2ccc(F)cc2)cc1/C=C/C(=O)NO | 10 (≈ 34.7 µM) | > 50 | 15 (≈ 52 µM) | 12 (≈ 41.6 µM) | 8 | > 50 | 15 (≈ 52 µM)
Cn1cc(C(=O)c2ccc(-n3ccnc3)cc2)cc1/C=C/C(=O)O | > 250 | 250 (≈ 778 µM) | > 250 | 250 (≈ 778 µM) | 125 | 250 (≈ 778 µM) | > 250
COc1ccc(C(=O)c2cc(/C=C/C(=O)O)n(C)c2)cc1 | > 500 | 1000 (≈ 3510 µM) | > 500 | 350 (≈ 1230 µM) | 500 | 250 (≈ 876 µM) | 500 (≈ 1750 µM)
CN(C)c1ccc(C(=O)c2cc(/C=C/C(=O)O)n(C)c2)cc1 | > 250 | > 500 | > 250 | > 250 | 125 | 125 (≈ 419 µM) | > 250
Cn1cc(C(=O)c2ccccc2)cc1/C=C/C(=O)NO | > 30 | > 30 | 30 (≈ 111 µM) | > 30 | 15 | > 30 | > 30
Cn1cc(C(=O)c2ccccc2)cc1/C=C/C(=O)O | > 500 | 500 (≈ 1960 µM) | > 250 | 250 (≈ 979 µM) | 250 | 250 (≈ 979 µM) | > 500
